Test results as given in ChEMBL document CHEMBL1134780, “Indolequinone antitumor agents: correlation between quinone structure and rate of metabolism by recombinant human NAD(P)H:quinone oxidoreductase. Part 2” (J Med Chem, 2001).

Experiments:
[1] = test system: BE-WT; assay: Cytotoxicity against BE human colon carcinoma cell lines BE-WT(No NQO1 activity); assay type: functional, cell-based
Method in brief: (§1)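 MTT assay in BE colon carcinoma cells, wild-type (BE-WT) or stably transfected with human NQO1 cDNA (BE-NQ). Cells grown in MEM/10% FBS at 37 °C, 5% CO2, plated at (1–2) × 10^4 cells/mL and attached 16 h. Drug exposure 2 h, then drug-free medium for 5–7 days. MTT for 4 h, formazan dissolved in DMSO, A550. IC50 taken from % control versus concentration plots.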

[2] = test system: BE-NQ; assay: Cytotoxicity against BE human colon carcinoma cell lines BE-NQ( high NQO1 activity); assay type: functional, cell-based; method in brief: as §1
[3] = molecular target: NAD(P)H dehydrogenase [quinone] 1 (Homo sapiens) (UniProt P15559); assay: NADH oxidation is used as a measure metabolism since 1 mol of NADH is oxidized for each mole of compound that is reduced; assay type: functional
Chain of NAD(P)H dehydrogenase [quinone] 1 (Homo sapiens) (P15559 whole entry): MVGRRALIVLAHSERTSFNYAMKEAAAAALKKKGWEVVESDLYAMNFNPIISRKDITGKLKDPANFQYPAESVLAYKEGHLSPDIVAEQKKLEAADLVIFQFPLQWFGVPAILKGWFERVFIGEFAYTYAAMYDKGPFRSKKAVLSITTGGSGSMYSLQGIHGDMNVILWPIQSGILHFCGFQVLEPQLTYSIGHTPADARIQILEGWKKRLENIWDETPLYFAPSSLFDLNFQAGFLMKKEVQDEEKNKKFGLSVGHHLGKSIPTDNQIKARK

[4] = molecular target: NAD(P)H dehydrogenase [quinone] 1 (Homo sapiens) (UniProt P15559); assay: Ability to inactivate Recombinant human NQO1; assay type: functional; set-up: concentration or dose not given beside the values
Method in brief: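 Recombinant hNQO1 (1–2 µg) preincubated 30 min at 22 °C with 10 µM indolequinone, with or without 100 µM NADH, in 25 mM Tris-HCl pH 7.4 + 2 mg/mL Tween-20. Reaction stopped with cold Tris-HCl/250 mM sucrose. Residual activity measured as reduction of 40 µM DPIP with 200 µM NADH (0.7 mg/mL BSA) at 600 nm for 30 s. Reported as % remaining, +NADH versus −NADH.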

Row | Metabolism [3] [µM/min/mg] | Enzyme activity [4] [%] | Compound | IC50 [1] [µM] | IC50 [2] [µM]
1 | 0.38 |  | COC1=CC(=O)c2c(c(COc3ccc(NC(C)=O)cc3)c(C)n2C)C1=O | 10.3 | 6.6
2 | 0.23 |  | CCOC(=O)c1c2c(n(C)c1-c1ccc3ccccc3c1)C(=O)C=C(OC)C2=O | 49 | > 50
3 | 9.2 |  | COC1=CC(=O)c2c(c(CO)c(C)n2-c2ccc(F)cc2)C1=O |  | 
4 |  | 0 | COC1=CC(=O)c2c(c(COC(C)=O)c(C)n2C)C1=O |  | 
5 | 0.05 |  | COC1=CC(=O)c2c(c(COc3ccc([N+](=O)[O-])cc3OC)c(C)n2C)C1=O | 1.5 | 0.51
6 | 0.9 |  | CCc1c(CO)c2c(n1Cc1ccccc1)C(=O)C=C(OC)C2=O |  | 
7 | 4 |  | COC1=CC(=O)c2c(c(CO)c(-c3ccc4ccccc4c3)n2C)C1=O | > 50 | > 50
8 | 6 |  | COC1=CC(=O)c2c(c(CO)c(C)n2-c2ccccc2)C1=O |  | 
9 | 16.4 |  | CCOC(=O)c1c2c(n(-c3ccccc3)c1C)C(=O)C=C(OC)C2=O |  | 
10 | 1.3 |  | CCCn1c(C)c(CO)c2c1C(=O)C=C(OC)C2=O |  | 
11 | 14 |  | COC1=CC(=O)c2c(c(CO)c(C)n2C2CC2)C1=O |  | 
12 | 0.05 | 0 | COC1=CC(=O)c2c(c(COc3ccc([N+](=O)[O-])cc3F)c(C)n2C)C1=O | 1.5 | 1.2
13 | 0.15 |  | CN1CCN(C2=CC(=O)c3c(c(CO)c(-c4ccccc4)n3C)C2=O)CC1 |  | 
14 | 3 |  | COC1=C(C)C(=O)c2c(c(CO)c(C)n2-c2ccccc2)C1=O |  | 
15 | 0.28 |  | COC1=CC(=O)c2c(c(COc3ccccc3)c(C)n2C)C1=O |  | 
16 | 13.6 | 96 | COC1=CC(=O)c2c(c(CO)cn2C)C1=O | > 50 | > 50
17 | 0.29 | 52 | COC1=CC(=O)c2c(c(COc3ccc([N+](=O)[O-])cc3)cn2C)C1=O | 1.05 | 0.44
18 | 0.05 | 13 | COC1=CC(=O)c2c(c(COc3cc([N+](=O)[O-])ccc3OC)c(C)n2C)C1=O | 34.4 | 6.5
19 | 9.3 |  | CCc1c(C(=O)OC)c2c(n1Cc1ccccc1)C(=O)C=C(OC)C2=O |  | 
20 | 0.09 | 0 | COC1=CC(=O)c2c(c(COC(=O)Cc3ccc(-c4ccccc4)cc3)c(C)n2C)C1=O | 5.5 | 5.1

Further lines, the molecule ahead of its results:

Row | Compound | Metabolism [3] [µM/min/mg] | Enzyme activity [4] [%] | IC50 [1] [µM] | IC50 [2] [µM]
21 | COC1=CC(=O)c2[nH]c(C)c(C(C)O)c2C1=O (centres undefined) | 27.7 |  |  | 
22 | CCCn1c(C)c(C(=O)OCC)c2c1C(=O)C=C(OC)C2=O | 77.6 |  |  | 
23 | CCOC(=O)c1c2c(n(CCN3CCOCC3)c1C)C(=O)C(C)=C(OC)C2=O | 39.4 |  |  | 
24 | CCOC(=O)c1c2c(n(-c3ccc(F)cc3)c1C)C(=O)C=C(OC)C2=O | 3.9 |  |  | 
25 | CCOC(=S)SCc1c2c(n(C)c1C)C(=O)C=C(OC)C2=O | 1.1 |  | > 50 | > 50
26 | COC(=O)c1c2c(n(C)c1C)C(=O)C(C)=C(OC)C2=O | 13.7 |  |  | 
27 | CCCn1c(C)c(C(=O)OCC)c2c1C(=O)C(C)=C(OC)C2=O | 18.6 |  |  | 
28 | COC1=C(C)C(=O)c2c(c(CO)c(C)n2CCN2CCOCC2)C1=O | 7.6 |  |  | 
29 | CCOC(=O)c1c2c(n(-c3ccccc3)c1C)C(=O)C(C)=C(OC)C2=O | 7.9 |  |  | 
30 | COC1=CC(=O)c2[nH]c(C)c(C(C)=O)c2C1=O | 29.8 |  |  | 
31 | CCOC(=O)CNC(=O)OCc1c2c(n(C)c1C)C(=O)C=C(OC)C2=O | 0.11 | 19 | 3.8 | 3.2
32 | COC1=CC(=O)c2c(c(C(C)O)c(C)n2C)C1=O (centres undefined) | 10.4 |  |  | 
33 | Cc1c(C(C)O)c2c(n1C)C(=O)C=C(N1CCOCC1)C2=O (centres undefined) | 0.27 |  |  | 
34 | COC1=C(C)C(=O)c2c(c(CO)c(C)n2C)C1=O | 3.8 |  |  | 
35 | CCOC(=O)c1c2c(n(C3CC3)c1C)C(=O)C=C(OC)C2=O | 36.6 |  |  | 
36 | CCCn1c(C)c(CO)c2c1C(=O)C(C)=C(OC)C2=O | 1.7 |  |  | 
